For experiment [1], the target named is Tyrosine-protein kinase Lck (Homo sapiens) (UniProt P06239). In words: Inhibition of recombinant full-length human LCK at 1 uM using Cdc2 peptide as substrate measured after 40 mins in presence of [gamma33P]ATP by scintillation counting method relative to control.
In experiment [2] the test system is A549. Nature of the experiment: Induction of apoptosis in human A549 cells assessed as early apoptotic cells at 0.5 uM after 48 hrs by AnnexinV-FITC/PI staining-based flow cytometric analysis (reference value: 2.91%). The experiment is classed as functional. On the technique in general: Flow cytometry measures light scatter and fluorescence of single cells or particles in a stream.

For the next experiment, the system named is NCI-H1299. In words: Downregulation of NANOG in human H1299 cells at 0.25 to 1 uM by Western blot analysis. The experiment is classed as functional, cell-based. A general note: A western blot detects proteins with antibodies after separation by electrophoresis.
For the next experiment, the target named is CDK9/cyclin T1 (Homo sapiens, UniProt P50750). In words: Inhibition of recombinant full-length human CDK9/cyclinT1 using KTFCGTPEYLAPEVRREPRILSEEEQEMFRDFDYIADWC peptide as substrate measured after 40 mins in presence of [gamma33P]ATP by scintillation counting method. The experiment is classed as protein-complex assay. In short, it runs like this:
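IC50 against CDK9/cyclin T1, determined by the outsourced Eurofins KinaseProfiler service. Values are the mean of two independent experiments.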

The subject of experiment [3] is Receptor-type tyrosine-protein kinase FLT3 (Homo sapiens), P36888 [D835Y]. In words: Inhibition of recombinant human Flt3 (564 to end residues) D835Y mutant at 1 uM using EAIYAAPFAKKK as substrate measured after 40 mins in presence of [gamma33P]ATP by scintillation counting method relative to control.
Experiment [4] relates to Tyrosine-protein kinase ABL1 (Homo sapiens), P00519 [Q252H]. In words: Inhibition of recombinant human ABL Q252H mutant (27 to end residues) at 1 uM using EAIYAAPFAKKK as substrate measured after 40 mins in presence of [gamma33P]ATP by scintillation counting method relative to control.
Experiment [5] deals with Phosphatidylinositol 3-kinase C2 domain-containing subunit gamma (Homo sapiens) (UniProt O75747). Nature of the experiment: Inhibition of recombinant human PI3KC2gamma (468 to 1203 residues) at 1 uM using phosphatidylinositol as substrate measured after 40 mins by HTRF assay relative to control.
For experiment [6], the target named is Insulin receptor (Homo sapiens) (UniProt P06213). Nature of the experiment: Inhibition of recombinant human IR (1005 to 1310 residues) at 1 uM using KKSRGDYMTMQIG as substrate measured after 40 mins in presence of [gamma33P]ATP by scintillation counting method relative to control.
Chain of Insulin receptor (Homo sapiens) (P06213 28-758 limits assumed): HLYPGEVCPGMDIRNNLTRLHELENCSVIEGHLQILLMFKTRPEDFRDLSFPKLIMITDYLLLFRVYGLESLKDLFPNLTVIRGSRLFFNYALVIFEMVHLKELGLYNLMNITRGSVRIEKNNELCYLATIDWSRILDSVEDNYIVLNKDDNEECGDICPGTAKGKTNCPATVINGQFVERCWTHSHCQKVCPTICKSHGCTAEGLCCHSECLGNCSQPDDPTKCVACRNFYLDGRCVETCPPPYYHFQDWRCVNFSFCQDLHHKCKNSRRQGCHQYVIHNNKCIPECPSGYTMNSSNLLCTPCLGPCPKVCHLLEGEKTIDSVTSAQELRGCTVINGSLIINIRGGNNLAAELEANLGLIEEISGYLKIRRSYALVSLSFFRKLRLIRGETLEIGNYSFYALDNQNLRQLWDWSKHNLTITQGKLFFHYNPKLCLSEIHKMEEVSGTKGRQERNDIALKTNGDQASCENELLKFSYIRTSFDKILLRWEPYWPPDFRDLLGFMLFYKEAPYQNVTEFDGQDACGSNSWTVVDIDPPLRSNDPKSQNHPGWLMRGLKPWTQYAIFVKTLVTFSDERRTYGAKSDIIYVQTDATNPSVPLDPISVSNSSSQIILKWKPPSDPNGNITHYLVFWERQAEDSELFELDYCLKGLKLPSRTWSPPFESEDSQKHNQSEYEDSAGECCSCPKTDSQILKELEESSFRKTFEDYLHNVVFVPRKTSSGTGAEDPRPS
Chain of Insulin receptor (Homo sapiens) (P06213 763-1382 limits assumed): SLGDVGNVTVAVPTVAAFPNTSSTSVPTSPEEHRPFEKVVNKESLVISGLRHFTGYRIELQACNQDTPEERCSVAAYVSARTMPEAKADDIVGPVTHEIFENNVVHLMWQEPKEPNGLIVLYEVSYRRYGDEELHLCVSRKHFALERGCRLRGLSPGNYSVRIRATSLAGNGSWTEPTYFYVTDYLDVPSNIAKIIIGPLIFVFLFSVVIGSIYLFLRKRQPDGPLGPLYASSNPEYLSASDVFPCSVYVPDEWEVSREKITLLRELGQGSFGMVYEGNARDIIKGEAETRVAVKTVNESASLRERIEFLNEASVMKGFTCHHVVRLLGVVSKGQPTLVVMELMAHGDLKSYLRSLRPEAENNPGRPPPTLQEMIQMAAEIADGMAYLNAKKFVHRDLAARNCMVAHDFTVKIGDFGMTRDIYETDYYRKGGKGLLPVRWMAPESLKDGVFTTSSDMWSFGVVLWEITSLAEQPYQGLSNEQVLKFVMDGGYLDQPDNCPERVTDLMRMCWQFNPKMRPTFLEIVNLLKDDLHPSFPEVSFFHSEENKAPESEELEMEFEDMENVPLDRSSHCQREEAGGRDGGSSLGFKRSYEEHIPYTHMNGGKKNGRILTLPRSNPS
Experiment [7] relates to Serine/threonine-protein kinase D1 (Homo sapiens), Q15139 [UNDEFINED MUTATION]. In words: Inhibition of recombinant full-length human PKCmu R135A mutant at 1 uM using KKLNRTLSVA as substrate measured after 40 mins in presence of [gamma33P]ATP by scintillation counting method relative to control.
Another experiment is filed under the species Homo sapiens. In words: Inhibition of recombinant human DDR1 V833L mutant (492 to end residues) at 1 uM using KKKSPGEYVNIEFG as substrate measured after 40 mins in presence of [gamma33P]ATP by scintillation counting method relative to control.
Another experiment deals with U-937. Nature of the experiment: Antiproliferative activity against human U937 cells assessed as inhibition of cell viability after 72 hrs by CCK-8 assay. In kind it is functional, cell-based. Particulars: U-937, 72 h. In short, it runs like this:
(§1)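 Cells kept at 37 °C, 5% CO2 in DMEM or RPMI-1640 with 10% FBS and 1% penicillin/streptomycin, then seeded at 3000 cells/well (adherent) or 10,000 cells/well (suspension). Exposed to a range of concentrations for 72 h. CCK-8 added for 1-4 h before reading A450. […] Three independent experiments.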
On the technique in general: Tetrazolium dyes change colour on reduction, which living cells bring about.

The target of experiment [8] is Mitogen-activated protein kinase kinase kinase kinase 2 (Homo sapiens) (UniProt Q12851). Nature of the experiment: Inhibition of recombinant human GCK (1 to 473 residues) at 1 uM using myelin basic protein as substrate measured after 40 mins in presence of [gamma33P]ATP by scintillation counting method relative to control.
Chain of Mitogen-activated protein kinase kinase kinase kinase 2 (Homo sapiens) (Q12851 whole entry, the tested form may be a part): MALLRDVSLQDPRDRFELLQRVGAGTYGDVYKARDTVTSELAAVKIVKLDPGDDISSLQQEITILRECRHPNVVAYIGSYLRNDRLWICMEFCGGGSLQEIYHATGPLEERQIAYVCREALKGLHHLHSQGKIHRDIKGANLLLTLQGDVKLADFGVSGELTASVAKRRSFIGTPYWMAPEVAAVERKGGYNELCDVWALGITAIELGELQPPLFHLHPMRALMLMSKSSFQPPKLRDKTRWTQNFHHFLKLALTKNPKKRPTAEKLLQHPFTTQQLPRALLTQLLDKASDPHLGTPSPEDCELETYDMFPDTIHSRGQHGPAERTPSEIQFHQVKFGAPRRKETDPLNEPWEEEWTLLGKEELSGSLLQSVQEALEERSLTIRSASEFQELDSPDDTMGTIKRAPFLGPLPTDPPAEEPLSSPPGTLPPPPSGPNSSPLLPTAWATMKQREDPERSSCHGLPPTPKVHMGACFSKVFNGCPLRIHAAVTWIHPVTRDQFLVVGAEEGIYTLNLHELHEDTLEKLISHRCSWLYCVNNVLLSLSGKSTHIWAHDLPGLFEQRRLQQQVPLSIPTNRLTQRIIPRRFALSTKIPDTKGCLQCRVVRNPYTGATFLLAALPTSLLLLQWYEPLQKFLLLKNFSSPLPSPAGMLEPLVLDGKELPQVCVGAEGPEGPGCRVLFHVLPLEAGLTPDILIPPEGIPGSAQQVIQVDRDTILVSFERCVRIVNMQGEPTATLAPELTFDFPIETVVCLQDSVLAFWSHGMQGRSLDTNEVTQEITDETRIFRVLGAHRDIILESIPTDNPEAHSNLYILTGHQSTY
For experiment [9], the target named is Serine/threonine-protein kinase WNK3 (Homo sapiens) (UniProt Q9BYP7). In words: Inhibition of recombinant human WNK3 (1 to 434 residues) at 1 uM using MBP as substrate measured after 40 mins in presence of [gamma33P]ATP by scintillation counting method relative to control. In short, it runs like this:
(§2)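 Single-point inhibition at 1 µM was measured in the Eurofins KinaseProfiler panel. Values are the mean of two independent experiments.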

For experiment [10], the system named is A549. In words: Induction of apoptosis in human A549 cells assessed as decrease in Bcl-2 protein expression at 0.25 to 1 uM after 24 hrs by Western blot analysis. In kind it is functional, cell-based. In short, it runs like this:
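A549 or H1299 cells exposed to the indicated concentrations for 24 h. Protein extracts then immunoblotted for apoptosis-pathway proteins (Bcl2, Bim, cleaved caspase 3).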

Experiment [11] relates to PI3-kinase p110-alpha/p85-alpha (Homo sapiens), P27986+P42336 [E542K]. In words: Inhibition of recombinant full-length human PI3K p110alpha/p85alpha E542K mutant at 1 uM using phosphatidylinositol-4, 5-bisphosphate as substrate measured after 40 mins by HTRF assay relative to control.
The test system of another experiment is SiHa. Nature of the experiment: Antiproliferative activity against human SiHa cells assessed as inhibition of cell viability after 72 hrs by CCK-8 assay. In kind it is functional, cell-based. The method, boiled down:
as §1

The target in experiment [12] is Testis-specific serine/threonine-protein kinase 1 (Homo sapiens) (UniProt Q9BXA7). In words: Inhibition of recombinant full-length human TSSK1 at 1 uM using KKKVSRSGLYRSPSMPENLNRPR as substrate measured after 40 mins in presence of [gamma33P]ATP by scintillation counting method relative to control.
Experiment [13] has as its target Serine/threonine-protein kinase SBK1 (Homo sapiens) (UniProt Q52WX2). Nature of the experiment: Inhibition of recombinant full-length human SBK1 at 1 uM using KKLRRTLSVA as substrate measured after 120 mins in presence of [gamma33P]ATP by scintillation counting method relative to control.
Experiment [14] deals with CDK4/Cyclin D3 (Homo sapiens) (UniProt P11802+P30281). In words: Inhibition of recombinant full-length human CDK4/cyclinD3 at 1 uM using Rb fragment as substrate measured after 40 mins in presence of [gamma33P]ATP by scintillation counting method relative to control. In kind it is protein-complex assay. The method, boiled down: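 Percent inhibition of kinase activity at a single compound concentration, measured by the outsourced Eurofins KinaseProfiler panel. Values are the mean of two independent experiments.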

The subject of experiment [15] is Glycogen synthase kinase-3 beta (Homo sapiens), P49841 [UNDEFINED MUTATION]. In words: Inhibition of human recombinant GSK3beta H350L mutant (2 to end residues) at 1 uM using YRRAAVPPSPSLSR as substrate incubated for 40 mins in presence of [gamma-33P]ATP at Km concentration by radiometric assay relative to control. In short, it runs like this:
as §2

Experiment [16] deals with Mitogen-activated protein kinase 1 (Homo sapiens) (UniProt P28482). In words: Inhibition of recombinant full-length human MAPK1 at 1 uM using MBP as substrate measured after 40 mins in presence of [gamma33P]ATP by scintillation counting method relative to control.
Chain of Mitogen-activated protein kinase 1 (Homo sapiens) (P28482 whole entry): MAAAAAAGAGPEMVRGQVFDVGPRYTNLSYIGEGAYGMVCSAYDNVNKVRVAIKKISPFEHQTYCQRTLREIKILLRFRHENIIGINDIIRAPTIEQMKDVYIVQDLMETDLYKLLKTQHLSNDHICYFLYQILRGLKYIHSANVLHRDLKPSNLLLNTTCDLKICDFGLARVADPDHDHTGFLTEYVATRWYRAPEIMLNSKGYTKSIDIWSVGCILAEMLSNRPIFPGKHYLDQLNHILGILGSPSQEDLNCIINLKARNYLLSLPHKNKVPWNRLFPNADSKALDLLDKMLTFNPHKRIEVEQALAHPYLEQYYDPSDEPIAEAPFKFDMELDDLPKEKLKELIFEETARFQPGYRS
Experiment [17] has as its target Tyrosine-protein kinase Fer (Homo sapiens) (UniProt P16591). In words: Inhibition of recombinant human FER (541 to end residues) at 1 uM using KKKSPGEYVNIEFG as substrate measured after 40 mins in presence of [gamma33P]ATP by scintillation counting method relative to control.

A word on the inhibition: it is the change of the read-out against control, counted positive when it falls. As a reminder, the IC50 is the concentration that gives 50% inhibition.

Calls of active or inactive are those of the source. No cut-off for these calls is given here.

Chain of Tyrosine-protein kinase Fer (Homo sapiens) (P16591 whole entry, looked up): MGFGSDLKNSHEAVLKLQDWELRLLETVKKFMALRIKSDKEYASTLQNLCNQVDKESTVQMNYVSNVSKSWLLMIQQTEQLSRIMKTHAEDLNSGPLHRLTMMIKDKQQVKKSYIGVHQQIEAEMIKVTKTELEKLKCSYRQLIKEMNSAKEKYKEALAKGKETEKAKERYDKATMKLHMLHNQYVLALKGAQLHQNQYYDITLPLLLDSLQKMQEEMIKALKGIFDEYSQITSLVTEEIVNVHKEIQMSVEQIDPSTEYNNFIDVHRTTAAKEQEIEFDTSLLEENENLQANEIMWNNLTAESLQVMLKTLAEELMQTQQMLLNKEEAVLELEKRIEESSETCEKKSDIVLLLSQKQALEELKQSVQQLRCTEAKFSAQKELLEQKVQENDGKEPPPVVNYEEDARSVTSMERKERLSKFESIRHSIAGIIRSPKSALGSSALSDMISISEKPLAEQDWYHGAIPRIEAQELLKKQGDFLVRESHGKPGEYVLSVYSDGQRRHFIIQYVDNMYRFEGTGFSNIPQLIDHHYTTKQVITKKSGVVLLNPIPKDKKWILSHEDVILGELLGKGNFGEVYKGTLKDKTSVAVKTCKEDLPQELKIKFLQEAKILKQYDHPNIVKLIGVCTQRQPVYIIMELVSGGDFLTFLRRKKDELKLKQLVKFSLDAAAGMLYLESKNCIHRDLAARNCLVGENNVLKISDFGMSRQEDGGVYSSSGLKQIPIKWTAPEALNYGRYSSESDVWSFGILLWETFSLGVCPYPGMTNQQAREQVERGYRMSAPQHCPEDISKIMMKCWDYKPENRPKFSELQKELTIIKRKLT
Chain of CDK9/cyclin T1 (O60563 whole entry): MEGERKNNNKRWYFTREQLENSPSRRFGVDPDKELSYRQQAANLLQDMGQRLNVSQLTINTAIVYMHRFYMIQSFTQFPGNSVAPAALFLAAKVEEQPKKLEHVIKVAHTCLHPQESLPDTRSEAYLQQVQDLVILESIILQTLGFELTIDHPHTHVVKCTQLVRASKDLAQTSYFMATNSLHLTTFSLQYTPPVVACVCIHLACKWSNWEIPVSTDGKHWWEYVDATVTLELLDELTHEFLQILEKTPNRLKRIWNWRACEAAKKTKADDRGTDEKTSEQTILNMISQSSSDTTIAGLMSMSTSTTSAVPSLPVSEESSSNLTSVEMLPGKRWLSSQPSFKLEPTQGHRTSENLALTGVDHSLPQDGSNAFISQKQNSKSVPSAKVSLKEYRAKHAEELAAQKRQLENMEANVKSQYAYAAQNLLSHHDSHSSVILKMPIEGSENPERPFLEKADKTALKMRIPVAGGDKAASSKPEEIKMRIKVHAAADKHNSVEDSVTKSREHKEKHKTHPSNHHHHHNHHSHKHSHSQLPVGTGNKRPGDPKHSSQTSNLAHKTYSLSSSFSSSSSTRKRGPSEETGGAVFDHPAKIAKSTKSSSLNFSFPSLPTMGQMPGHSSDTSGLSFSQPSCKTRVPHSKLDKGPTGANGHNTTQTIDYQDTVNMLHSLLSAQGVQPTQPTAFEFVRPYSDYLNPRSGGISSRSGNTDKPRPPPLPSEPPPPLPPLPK
Chain of CDK9/cyclin T1 (P50750 whole entry): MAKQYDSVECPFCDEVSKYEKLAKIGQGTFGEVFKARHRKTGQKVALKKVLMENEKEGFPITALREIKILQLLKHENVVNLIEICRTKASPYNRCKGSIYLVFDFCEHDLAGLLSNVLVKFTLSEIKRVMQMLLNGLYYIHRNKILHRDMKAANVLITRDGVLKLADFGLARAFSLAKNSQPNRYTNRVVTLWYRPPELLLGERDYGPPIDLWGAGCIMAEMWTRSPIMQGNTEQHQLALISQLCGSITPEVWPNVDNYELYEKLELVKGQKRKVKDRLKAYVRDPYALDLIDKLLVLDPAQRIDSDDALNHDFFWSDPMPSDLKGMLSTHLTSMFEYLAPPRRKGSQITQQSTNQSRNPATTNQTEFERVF
Chain of Glycogen synthase kinase-3 beta (Homo sapiens), P49841 [UNDEFINED MUTATION] (P49841 whole entry, looked up, stated change not applied): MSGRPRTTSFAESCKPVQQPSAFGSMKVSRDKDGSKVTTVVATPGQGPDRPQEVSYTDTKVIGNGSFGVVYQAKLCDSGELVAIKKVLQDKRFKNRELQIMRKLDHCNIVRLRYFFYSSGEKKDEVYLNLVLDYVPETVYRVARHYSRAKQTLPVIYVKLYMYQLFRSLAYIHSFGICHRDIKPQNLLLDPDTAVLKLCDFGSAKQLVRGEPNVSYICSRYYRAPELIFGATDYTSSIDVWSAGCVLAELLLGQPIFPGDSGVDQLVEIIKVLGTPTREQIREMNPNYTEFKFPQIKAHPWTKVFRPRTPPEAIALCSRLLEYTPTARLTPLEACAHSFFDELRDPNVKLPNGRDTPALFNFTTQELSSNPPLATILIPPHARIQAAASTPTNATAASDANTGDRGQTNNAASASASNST

For `CN(C)C(=O)c1cc2cnc(Nc3ccc(NC(=O)CCCCCCCN=C=S)cc3)nc2n1C1CCCC1`, the inhibition in [1] was 33%; in experiment [3] it was 72%; in experiment [4], 48%; in experiment [5] it was 3%; in [6], -6%; in experiment [7], 3%. Further, the inhibition came out at 47% in the experiment filed under Homo sapiens; 81% in [8]; 12% in [9]; 10% in [11]; 7% in experiment [12]; 88% in [13]. Also, the inhibition came to 87% in [14], 32% in experiment [15], 3% in experiment [16] and 7% in experiment [17]. Further, the Activity in the experiment on A549 [2] amounted to 1.26%. Besides, the outcome with NCI-H1299 and in the experiment on A549 [10] was Active. The IC50 on CDK9/cyclin T1 was found to be 0.011 µM; in the experiment on U-937 it was 1.99 µM; with SiHa it was 1.81 µM.

Source of the values: ChEMBL document CHEMBL4376814, “Novel cyclin-dependent kinase 9 (CDK9) inhibitor with suppression of cancer stemness activity against non-small-cell lung cancer” (Eur J Med Chem, 2019).
